Test results as given in ChEMBL document CHEMBL1156088, “Synthesis and biological activity of novel oxazolidinones” (2009).
≈ marks a conversion by molar mass, not a printed value.

Test system: Staphylococcus aureus
Test: Antibacterial activity against Staphylococcus aureus 15187 by NCCLS method
Assay type: functional
How it was run: (§1)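 In vitro MIC determination by the NCCLS method against a panel of gram-positive bacteria. Two oxazolidinone reference standards were tested alongside.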

| Compound | MIC |
| --- | --- |
| O=C(CF)NC[C@H]1CN(c2ccc(N3CCN(Cc4ccc([N+](=O)[O-])o4)CC3)c(F)c2)C(=O)O1 | 2 µg/mL (≈ 4.17 µM) |
| O=C(NC[C@H]1CN(c2ccc(N3CCN(Cc4ccc([N+](=O)[O-])o4)CC3)c(F)c2)C(=O)O1)C(F)F | 1 µg/mL (≈ 2.01 µM) |
| CN(C)C(=S)NC[C@H]1CN(c2ccc(N3CCN(Cc4ccc([N+](=O)[O-])o4)CC3)c(F)c2)C(=O)O1 | > 16 µg/mL |
| O=C1O[C@@H](CO)CN1c1ccc(N2CCN(Cc3ccc([N+](=O)[O-])o3)CC2)c(F)c1 | > 16 µg/mL |
| NC(=S)NC[C@H]1CN(c2ccc(N3CCN(Cc4ccc([N+](=O)[O-])o4)CC3)c(F)c2)C(=O)O1 | 1 µg/mL (≈ 2.09 µM) |
| COC(=O)NC[C@H]1CN(c2ccc(N3CCN(Cc4ccc([N+](=O)[O-])o4)CC3)c(F)c2)C(=O)O1 | 8 µg/mL (≈ 16.8 µM) |
| NC[C@H]1CN(c2ccc(N3CCN(Cc4ccc([N+](=O)[O-])o4)CC3)c(F)c2)C(=O)O1 | > 16 µg/mL |

Test system: Staphylococcus aureus
Test: Antibacterial activity against Staphylococcus aureus ATCC 25923 by NCCLS method
Assay type: functional
How it was run: as §1

| Compound | MIC |
| --- | --- |
| O=C(CF)NC[C@H]1CN(c2ccc(N3CCN(Cc4ccc([N+](=O)[O-])o4)CC3)c(F)c2)C(=O)O1 | 4 µg/mL (≈ 8.34 µM) |
| O=C(NC[C@H]1CN(c2ccc(N3CCN(Cc4ccc([N+](=O)[O-])o4)CC3)c(F)c2)C(=O)O1)C(F)F | 2 µg/mL (≈ 4.02 µM) |
| CN(C)C(=S)NC[C@H]1CN(c2ccc(N3CCN(Cc4ccc([N+](=O)[O-])o4)CC3)c(F)c2)C(=O)O1 | > 16 µg/mL |
| O=C1O[C@@H](CO)CN1c1ccc(N2CCN(Cc3ccc([N+](=O)[O-])o3)CC2)c(F)c1 | > 16 µg/mL |
| NC(=S)NC[C@H]1CN(c2ccc(N3CCN(Cc4ccc([N+](=O)[O-])o4)CC3)c(F)c2)C(=O)O1 | 1 µg/mL (≈ 2.09 µM) |
| COC(=O)NC[C@H]1CN(c2ccc(N3CCN(Cc4ccc([N+](=O)[O-])o4)CC3)c(F)c2)C(=O)O1 | 8 µg/mL (≈ 16.8 µM) |
| NC[C@H]1CN(c2ccc(N3CCN(Cc4ccc([N+](=O)[O-])o4)CC3)c(F)c2)C(=O)O1 | > 16 µg/mL |

Test system: Staphylococcus aureus
Test: Antibacterial activity against methicillin-resistant Staphylococcus aureus 562 by NCCLS method
Assay type: functional
How it was run: (§2)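 In vitro MIC determined by the NCCLS method against a panel of gram-positive bacteria. Ranbezolid and linezolid were run alongside as reference standards.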

| Compound | MIC |
| --- | --- |
| O=C(CF)NC[C@H]1CN(c2ccc(N3CCN(Cc4ccc([N+](=O)[O-])o4)CC3)c(F)c2)C(=O)O1 | 2 µg/mL (≈ 4.17 µM) |
| O=C(NC[C@H]1CN(c2ccc(N3CCN(Cc4ccc([N+](=O)[O-])o4)CC3)c(F)c2)C(=O)O1)C(F)F | 2 µg/mL (≈ 4.02 µM) |
| CN(C)C(=S)NC[C@H]1CN(c2ccc(N3CCN(Cc4ccc([N+](=O)[O-])o4)CC3)c(F)c2)C(=O)O1 | > 16 µg/mL |
| O=C1O[C@@H](CO)CN1c1ccc(N2CCN(Cc3ccc([N+](=O)[O-])o3)CC2)c(F)c1 | > 16 µg/mL |
| NC(=S)NC[C@H]1CN(c2ccc(N3CCN(Cc4ccc([N+](=O)[O-])o4)CC3)c(F)c2)C(=O)O1 | 1 µg/mL (≈ 2.09 µM) |
| COC(=O)NC[C@H]1CN(c2ccc(N3CCN(Cc4ccc([N+](=O)[O-])o4)CC3)c(F)c2)C(=O)O1 | 2 µg/mL (≈ 4.19 µM) |
| NC[C@H]1CN(c2ccc(N3CCN(Cc4ccc([N+](=O)[O-])o4)CC3)c(F)c2)C(=O)O1 | > 16 µg/mL |

Test system: Staphylococcus aureus
Test: Antibacterial activity against methicillin-resistant Staphylococcus aureus 33 by NCCLS method
Assay type: functional
How it was run: as §2

| Compound | MIC |
| --- | --- |
| O=C(CF)NC[C@H]1CN(c2ccc(N3CCN(Cc4ccc([N+](=O)[O-])o4)CC3)c(F)c2)C(=O)O1 | 4 µg/mL (≈ 8.34 µM) |
| O=C(NC[C@H]1CN(c2ccc(N3CCN(Cc4ccc([N+](=O)[O-])o4)CC3)c(F)c2)C(=O)O1)C(F)F | 2 µg/mL (≈ 4.02 µM) |
| CN(C)C(=S)NC[C@H]1CN(c2ccc(N3CCN(Cc4ccc([N+](=O)[O-])o4)CC3)c(F)c2)C(=O)O1 | > 16 µg/mL |
| O=C1O[C@@H](CO)CN1c1ccc(N2CCN(Cc3ccc([N+](=O)[O-])o3)CC2)c(F)c1 | > 16 µg/mL |
| NC(=S)NC[C@H]1CN(c2ccc(N3CCN(Cc4ccc([N+](=O)[O-])o4)CC3)c(F)c2)C(=O)O1 | 1 µg/mL (≈ 2.09 µM) |
| COC(=O)NC[C@H]1CN(c2ccc(N3CCN(Cc4ccc([N+](=O)[O-])o4)CC3)c(F)c2)C(=O)O1 | 8 µg/mL (≈ 16.8 µM) |
| NC[C@H]1CN(c2ccc(N3CCN(Cc4ccc([N+](=O)[O-])o4)CC3)c(F)c2)C(=O)O1 | > 16 µg/mL |

Test system: Enterococcus faecalis
Test: Antibacterial activity against Enterococcus faecalis ATCC 29212 by NCCLS method
Assay type: functional
How it was run: as §1

| Compound | MIC |
| --- | --- |
| O=C(CF)NC[C@H]1CN(c2ccc(N3CCN(Cc4ccc([N+](=O)[O-])o4)CC3)c(F)c2)C(=O)O1 | 4 µg/mL (≈ 8.34 µM) |
| O=C(NC[C@H]1CN(c2ccc(N3CCN(Cc4ccc([N+](=O)[O-])o4)CC3)c(F)c2)C(=O)O1)C(F)F | 2 µg/mL (≈ 4.02 µM) |
| CN(C)C(=S)NC[C@H]1CN(c2ccc(N3CCN(Cc4ccc([N+](=O)[O-])o4)CC3)c(F)c2)C(=O)O1 | > 16 µg/mL |
| O=C1O[C@@H](CO)CN1c1ccc(N2CCN(Cc3ccc([N+](=O)[O-])o3)CC2)c(F)c1 | > 16 µg/mL |
| NC(=S)NC[C@H]1CN(c2ccc(N3CCN(Cc4ccc([N+](=O)[O-])o4)CC3)c(F)c2)C(=O)O1 | 0.5 µg/mL (≈ 1.04 µM) |
| COC(=O)NC[C@H]1CN(c2ccc(N3CCN(Cc4ccc([N+](=O)[O-])o4)CC3)c(F)c2)C(=O)O1 | 8 µg/mL (≈ 16.8 µM) |
| NC[C@H]1CN(c2ccc(N3CCN(Cc4ccc([N+](=O)[O-])o4)CC3)c(F)c2)C(=O)O1 | > 16 µg/mL |

Test system: Enterococcus faecium
Test: Antibacterial activity against vancomycin-resistant Enterococcus faecium 6A by NCCLS method
Assay type: functional
How it was run: as §2

| Compound | MIC |
| --- | --- |
| O=C(CF)NC[C@H]1CN(c2ccc(N3CCN(Cc4ccc([N+](=O)[O-])o4)CC3)c(F)c2)C(=O)O1 | 4 µg/mL (≈ 8.34 µM) |
| O=C(NC[C@H]1CN(c2ccc(N3CCN(Cc4ccc([N+](=O)[O-])o4)CC3)c(F)c2)C(=O)O1)C(F)F | 2 µg/mL (≈ 4.02 µM) |
| CN(C)C(=S)NC[C@H]1CN(c2ccc(N3CCN(Cc4ccc([N+](=O)[O-])o4)CC3)c(F)c2)C(=O)O1 | > 16 µg/mL |
| O=C1O[C@@H](CO)CN1c1ccc(N2CCN(Cc3ccc([N+](=O)[O-])o3)CC2)c(F)c1 | > 16 µg/mL |
| NC(=S)NC[C@H]1CN(c2ccc(N3CCN(Cc4ccc([N+](=O)[O-])o4)CC3)c(F)c2)C(=O)O1 | 1 µg/mL (≈ 2.09 µM) |
| COC(=O)NC[C@H]1CN(c2ccc(N3CCN(Cc4ccc([N+](=O)[O-])o4)CC3)c(F)c2)C(=O)O1 | 8 µg/mL (≈ 16.8 µM) |
| NC[C@H]1CN(c2ccc(N3CCN(Cc4ccc([N+](=O)[O-])o4)CC3)c(F)c2)C(=O)O1 | > 16 µg/mL |

Test system: Streptococcus pyogenes
Test: Antibacterial activity against Streptococcus pyogenes ATCC 19615 by NCCLS method
Assay type: functional
How it was run: as §1

| Compound | MIC |
| --- | --- |
| O=C(CF)NC[C@H]1CN(c2ccc(N3CCN(Cc4ccc([N+](=O)[O-])o4)CC3)c(F)c2)C(=O)O1 | 0.5 µg/mL (≈ 1.04 µM) |
| O=C(NC[C@H]1CN(c2ccc(N3CCN(Cc4ccc([N+](=O)[O-])o4)CC3)c(F)c2)C(=O)O1)C(F)F | 0.5 µg/mL (≈ 1.01 µM) |
| CN(C)C(=S)NC[C@H]1CN(c2ccc(N3CCN(Cc4ccc([N+](=O)[O-])o4)CC3)c(F)c2)C(=O)O1 | > 16 µg/mL |
| O=C1O[C@@H](CO)CN1c1ccc(N2CCN(Cc3ccc([N+](=O)[O-])o3)CC2)c(F)c1 | > 16 µg/mL |
| NC(=S)NC[C@H]1CN(c2ccc(N3CCN(Cc4ccc([N+](=O)[O-])o4)CC3)c(F)c2)C(=O)O1 | 0.25 µg/mL (≈ 0.522 µM) |
| COC(=O)NC[C@H]1CN(c2ccc(N3CCN(Cc4ccc([N+](=O)[O-])o4)CC3)c(F)c2)C(=O)O1 | 1 µg/mL (≈ 2.09 µM) |
| NC[C@H]1CN(c2ccc(N3CCN(Cc4ccc([N+](=O)[O-])o4)CC3)c(F)c2)C(=O)O1 | > 16 µg/mL |

Test system: Streptococcus pneumoniae
Test: Antibacterial activity against Streptococcus pneumoniae ATCC 6303 by NCCLS method
Assay type: functional
How it was run: as §1

| Compound | MIC |
| --- | --- |
| O=C(CF)NC[C@H]1CN(c2ccc(N3CCN(Cc4ccc([N+](=O)[O-])o4)CC3)c(F)c2)C(=O)O1 | 1 µg/mL (≈ 2.09 µM) |
| O=C(NC[C@H]1CN(c2ccc(N3CCN(Cc4ccc([N+](=O)[O-])o4)CC3)c(F)c2)C(=O)O1)C(F)F | 0.5 µg/mL (≈ 1.01 µM) |
| CN(C)C(=S)NC[C@H]1CN(c2ccc(N3CCN(Cc4ccc([N+](=O)[O-])o4)CC3)c(F)c2)C(=O)O1 | > 16 µg/mL |
| O=C1O[C@@H](CO)CN1c1ccc(N2CCN(Cc3ccc([N+](=O)[O-])o3)CC2)c(F)c1 | > 16 µg/mL |
| NC(=S)NC[C@H]1CN(c2ccc(N3CCN(Cc4ccc([N+](=O)[O-])o4)CC3)c(F)c2)C(=O)O1 | < 0.06 µg/mL |
| COC(=O)NC[C@H]1CN(c2ccc(N3CCN(Cc4ccc([N+](=O)[O-])o4)CC3)c(F)c2)C(=O)O1 | 1 µg/mL (≈ 2.09 µM) |
| NC[C@H]1CN(c2ccc(N3CCN(Cc4ccc([N+](=O)[O-])o4)CC3)c(F)c2)C(=O)O1 | > 16 µg/mL |
